A short description of series [1]: Half life in Sprague-Dawley rat at 5 mg/kg, iv and 20 mg/kg, po. Format: ADME, organism-based. Particulars: in vivo.
The target of another series is T1, Aurora kinase A (Homo sapiens, UniProt O14965).
T1 sequence (O14965 whole entry): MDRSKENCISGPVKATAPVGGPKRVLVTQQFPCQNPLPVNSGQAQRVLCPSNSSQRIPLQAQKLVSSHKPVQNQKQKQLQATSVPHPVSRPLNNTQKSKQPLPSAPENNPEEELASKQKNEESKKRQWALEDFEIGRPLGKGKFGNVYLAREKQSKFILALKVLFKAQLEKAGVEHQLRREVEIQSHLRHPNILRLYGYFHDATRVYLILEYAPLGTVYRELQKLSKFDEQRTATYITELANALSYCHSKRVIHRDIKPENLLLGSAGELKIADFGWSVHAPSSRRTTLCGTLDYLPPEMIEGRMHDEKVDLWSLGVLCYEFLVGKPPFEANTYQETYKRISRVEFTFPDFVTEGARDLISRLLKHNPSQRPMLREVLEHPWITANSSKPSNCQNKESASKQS
Description: Inhibition of recombinant GST-tagged Aurora A expressed in Sf9 insect cells after 90 mins by Kinase-Glo assay. The method, boiled down: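 GST-Aurora A kinase domain (S123–S401, 150 ng) from Sf9 cells. Buffer was 50 mM Tris-HCl pH 7.4 with 10 mM NaCl, 10 mM MgCl2, 0.01% BSA and 1 mM DTT. Kinase-Glo Plus was added for 20 min at 25 °C before the luminescence read.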
A general note: Kinase-Glo measures the ATP left after a reaction by luminescence.

In series [2] the test system is MOLM-13. Description: Antitumor activity against human MOLM13 cells xenografted in athymic nu/nu nude mouse assessed as inhibition of tumor growth at 10 mg/kg, iv qd administered for 1 to 5 and 8 to 12 days measured during first 5 days of treatment. Further details: dose 10 mg/kg. Format: functional, organism-based. The method, boiled down:
(§1)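 Athymic nu/nu mice (9 weeks old) received 1 × 10^6 MOLM-13 cells s.c. in the left flank. They were randomized at a mean tumor volume of about 200 mm3, with 7–8 per group. Dosing was iv once daily at 10 or 50 mg/kg on days 1–5 and 8–12, in 10% DMSO/20% Cremophor/70% saline. Vehicle controls were dosed the same way. Caliper volume = (width × length²)/2, reported as mean ± SEM.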

A short description of series [3]: Clearance in Sprague-Dawley rat at 5 mg/kg, iv and 20 mg/kg, po. The note with it: in vivo. The format is ADME, organism-based.
The test system of the next series is MV4-11. Description: Antiproliferation activity against FLT3/ITD harboring human MV4-11 cells after 72 hrs by MTS method. The format is functional. The note with it: MV4-11, 72 h. In general terms: Tetrazolium assays rely on reduction of a dye to a coloured formazan, in cell work by metabolically active cells.
Series [4] deals with MOLM-13. Description: Antitumor activity against human MOLM13 cells xenografted in athymic nu/nu nude mouse assessed as tumor growth regression at 50 mg/kg, iv qd administered for 1 to 5 and 8 to 12 days. Format: functional, organism-based. More on the design: dose 50 mg/kg. The method, boiled down: as §1
The subject of series [5] is MOLM-13. Description: Antitumor activity against human MOLM13 cells xenografted in iv dosed athymic nu/nu nude mouse assessed as inhibition of tumor growth administered qd for two weeks. Format: functional, organism-based. The method, boiled down: as §1

Molecules are shown by their SMILES. Active and inactive are the calls of the source. The rule behind the calls is not given here.

By half-life is commonly meant how long it takes for the measured level to halve. The low end stands for rapid decline, the high end for slow decline. Usually IC50 stands for the concentration that inhibits the measured activity by half. What is called GI50 is the concentration at which growth is held to half of that of the control. A lower GI50 goes with greater sensitivity of the cells. In series [1], `Cc1nc(Nc2cc(-c3cccc(NS(=O)(=O)c4ccccc4)c3)n[nH]2)cc(N2CCN(C)CC2)n1` showed a half-life of 4.2 h. Moreover, the IC50 on Aurora kinase A stood at 290 nM. The outcome in the series on MOLM-13 [2] and in the series on MOLM-13 [4] was Active. Moreover, the clearance in series [3] was 57.4 mL/min/kg. For the same compound, in the series on MV4-11, the GI50 worked out at 27 nM. Moreover, in the series with MOLM-13 [5], the Activity entry is “Dose-dependent effect”.

(Values after ChEMBL document CHEMBL1806486, “Discovery and evaluation of 3-phenyl-1H-5-pyrazolylamine-based derivatives as potent, selective and efficacious inhibitors of FMS-like tyrosine kinase-3 (FLT3)” (Bioorg Med Chem, 2011).)
